Data reported in ChEMBL document CHEMBL1152403, “Synthesis and evaluation of new endomorphin analogues modified at the Pro(2) residue” (Bioorg Med Chem Lett, 2009).
Where a SMILES comes first, the peptide text is derived from it. [ ]: non-standard residue; d: D form. Dha = C=C(N)C(=O)O

Legend:
[1] = molecular target: Delta-type opioid receptor (Mus musculus) (UniProt P32300); test: Agonist activity at delta opioid receptor in mouse vas deference assessed as inhibition of electrically-stimulated contraction at 1 uM; format: functional
Sequence of Delta-type opioid receptor (Mus musculus) (P32300 whole entry): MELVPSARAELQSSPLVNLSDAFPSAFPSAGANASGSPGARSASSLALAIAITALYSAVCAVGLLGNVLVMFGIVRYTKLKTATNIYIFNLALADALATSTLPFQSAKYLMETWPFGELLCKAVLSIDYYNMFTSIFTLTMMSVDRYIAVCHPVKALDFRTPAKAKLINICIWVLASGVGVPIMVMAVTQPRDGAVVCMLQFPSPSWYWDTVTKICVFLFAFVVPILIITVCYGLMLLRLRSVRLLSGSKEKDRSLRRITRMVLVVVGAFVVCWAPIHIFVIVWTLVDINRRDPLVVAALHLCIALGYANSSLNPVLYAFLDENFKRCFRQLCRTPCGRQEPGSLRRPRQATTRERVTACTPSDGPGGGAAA

[2] = molecular target: Mu-type opioid receptor (Rattus norvegicus, UniProt P33535); test: Displacement of [3H]DAMGO from mu opioid receptor in rat brain membrane by liquid scintillation counting; format: cell membranes
Sequence of Mu-type opioid receptor (Rattus norvegicus, UniProt P33535) (P33535 whole entry): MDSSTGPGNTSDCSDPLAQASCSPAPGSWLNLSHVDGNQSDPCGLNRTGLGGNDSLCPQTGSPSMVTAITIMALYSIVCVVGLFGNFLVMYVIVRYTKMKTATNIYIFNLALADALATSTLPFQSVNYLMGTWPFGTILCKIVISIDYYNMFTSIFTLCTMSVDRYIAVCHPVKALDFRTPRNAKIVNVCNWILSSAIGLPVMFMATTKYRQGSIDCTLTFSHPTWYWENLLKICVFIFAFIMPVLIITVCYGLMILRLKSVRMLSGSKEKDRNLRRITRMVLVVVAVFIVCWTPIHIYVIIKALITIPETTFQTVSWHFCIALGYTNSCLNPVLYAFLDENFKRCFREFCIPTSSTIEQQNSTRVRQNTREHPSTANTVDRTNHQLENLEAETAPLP

[3] = molecular target: Delta-type opioid receptor (Rattus norvegicus, UniProt P33533); test: Displacement of [3H][…] from delta opioid receptor in rat brain membrane by liquid scintillation counting; format: cell membranes
Sequence of Delta-type opioid receptor (Rattus norvegicus, UniProt P33533) (P33533 whole entry): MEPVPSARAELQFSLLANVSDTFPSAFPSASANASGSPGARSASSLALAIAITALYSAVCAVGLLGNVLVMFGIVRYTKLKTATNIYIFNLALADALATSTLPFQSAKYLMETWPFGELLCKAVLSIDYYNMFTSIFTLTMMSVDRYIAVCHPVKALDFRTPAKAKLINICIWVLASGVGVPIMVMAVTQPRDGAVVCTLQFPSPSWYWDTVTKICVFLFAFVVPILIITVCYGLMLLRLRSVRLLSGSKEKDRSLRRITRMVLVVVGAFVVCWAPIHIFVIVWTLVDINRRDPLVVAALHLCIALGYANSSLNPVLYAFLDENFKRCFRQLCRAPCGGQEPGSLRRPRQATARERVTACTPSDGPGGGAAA

[4] = species on record: Rattus norvegicus; test: Selectivity ratio of Ki for delta opioid receptor in rat brain membrane to Ki for mu opioid receptor in rat brain membrane; format: cell membranes
[5] = molecular target: Delta-type opioid receptor (Mus musculus, UniProt P32300); test: Agonist activity at delta opioid receptor in mouse vas deference assessed as inhibition of electrically-stimulated contraction; format: functional
Sequence of Delta-type opioid receptor (Mus musculus, UniProt P32300) (P32300 whole entry): as the sequence (P32300 whole entry) above
Procedure, shortened: (§1)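 Isolated-tissue bioassay of inhibition of electrically evoked contraction (MVD for δ, GPI/LMMP for μ). IC50 is the mean of at least four experiments. IC50, relative potency and standard errors were obtained by fitting the data to the Hill equation by computerized non-linear least squares.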

[6] = molecular target: Mu-type opioid receptor (Cavia porcellus, UniProt P97266); test: Agonist activity at mu opioid receptor in guinea pig ileum assessed as inhibition of electrically-stimulated contraction; format: functional, tissue-based; procedure, shortened: as §1
Sequence of Mu-type opioid receptor (Cavia porcellus, UniProt P97266) (P97266 whole entry): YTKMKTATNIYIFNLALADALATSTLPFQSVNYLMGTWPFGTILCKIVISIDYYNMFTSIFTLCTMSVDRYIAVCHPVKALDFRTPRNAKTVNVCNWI

Q: With NC(=O)[C@H](Cc1ccccc1)NC(=O)[C@H](Cc1ccccc1)NC(=O)C1CN(C(=O)[C@@H](N)Cc2ccc(O)cc2)C1 as the molecule, how does the inhibition [1] read?
A: 13%

Q: What about the Ki [2] of the same molecule?
A: 210 nM

Q: What about the Ki [3] of the same molecule?
A: 6900 nM

Q: And the Ratio Ki [4]?
A: 32

Q: NC(=O)[C@H](Cc1ccccc1)NC(=O)[C@H](Cc1ccccc1)NC(=O)[C@@H]1CCN1C(=O)[C@@H](N)Cc1ccc(O)cc1 was tested. Which Ki [2] did it give?
A: 5.6 nM

Q: And the Ki [3]?
A: 5100 nM

Q: And the Ratio Ki [4]?
A: 920

Q: How did the Ki [2] turn out when C=C(NC(=O)[C@@H](N)Cc1ccc(O)cc1)C(=O)N[C@@H](Cc1ccccc1)C(=O)N[C@@H](Cc1ccccc1)C(N)=O (H-Y[Dha]FF-NH2) was run?
A: 34 nM

Q: And the Ki [3]?
A: 710 nM

Q: What about the Ratio Ki [4] of the same molecule?
A: 21

Q: What does the source list for NC(=O)[C@H](Cc1ccccc1)NC(=O)[C@H](Cc1c[nH]c2ccccc12)NC(=O)C1CN(C(=O)[C@@H](N)Cc2ccc(O)cc2)C1?
A: Ki [2]: 34 nM; Ki [3]: 40 nM; Ratio Ki [4]: 1.2

Q: Which IC50 [5] does the source give for NC(=O)[C@H](Cc1ccccc1)NC(=O)[C@H](Cc1ccccc1)NC(=O)[C@@H]1C=CCN1C(=O)[C@@H](N)Cc1ccc(O)cc1 here?
A: 70000 nM

Q: What about the Ki [2] of the same molecule?
A: 6.5 nM

Q: What about the IC50 [6] of the same molecule?
A: 14000 nM

Q: Which results are given for NC(=O)[C@H](Cc1ccccc1)NC(=O)[C@H](Cc1c[nH]c2ccccc12)NC(=O)[C@@H]1CCN1C(=O)[C@@H](N)Cc1ccc(O)cc1?
A: Ki [2]: 2.3 nM; Ki [3]: 3500 nM; Ratio Ki [4]: 1500
